In ChEMBL document CHEMBL3286182, “4-aminoquinolone piperidine amides: noncovalent inhibitors of DprE1 with long residence time and potent antimycobacterial activity” (J Med Chem, 2014):
≈ marks a conversion by molar mass, not a printed value. Calls of active or inactive are those of the source. The calls are words filed in the database; no cut-off is given here.

Tests used:
[1] = Intrinsic clearance in human liver microsomes at 1 uM up to 30 mins by LC-MS/MS analysis; format: ADME; conditions: read-out: CLH
Klebsiella pneumoniae = experiment: Antimicrobial activity against Klebsiella pneumoniae ARC1865 at 100 uM; format: functional, organism-based
Outline: (§1)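 Nonmycobacterial panel of Candida albicans, Gram-negative and Gram-positive pathogens.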

[2] = system: Mycobacterium tuberculosis; experiment: Bactericidal activity against Mycobacterium tuberculosis H37Rv after 3 days relative to control; format: functional
[3] = Fraction unbound in human plasma at 20 uM after 18 hrs by equilibrium dialysis method; format: ADME, cell-free
[4] = system: Mycobacterium tuberculosis; experiment: Antimycobacterial activity against Mycobacterium tuberculosis over expressing PimA after 5 days by standard microdilution method; format: functional; conditions: 120 h
[5] = Oral bioavailability in Wistar rat at 10 mg/kg; format: ADME, organism-based; conditions: in vivo
Outline: (§2)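 Male Wistar rats given a single dose, 2 mg/kg intravenously or 10 mg/kg orally. Plasma concentration followed over time, n = 2 per compound. Parameters taken from the plasma curves: C0 (iv), Cmax (oral), AUC0−∞, elimination half-life, plasma clearance, Vss and oral bioavailability.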

[6] = system: Mycobacterium tuberculosis; experiment: Antimycobacterial activity against Mycobacterium tuberculosis over expressing TopA after 5 days by standard microdilution method; format: functional; conditions: 120 h
[7] = Inhibition of Mycobacterium smegmatis DprE1 Y321H mutant using farnesylphosphoryl-beta-D-ribofuranose as substrate assessed as conversion of amplex red to resorufin after 30 mins; set-up: species or system Mycolicibacterium smegmatis
Outline: (§3)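 Recombinant M. smegmatis DprE1 (thioredoxin-6His fusion), wild type or Y321H, 75 nM. Enzyme was preincubated 30 min in FAD assay mix: 50 mM glycylglycine pH 8.5, 200 mM potassium glutamate, 10 μM FAD, 0.002% Brij-35, 2% DMSO. Reaction was started with 300 μM farnesylphosphoryl-β-D-ribofuranose, 0.01 mg/mL HRP and 50 μM amplex red at 25 °C.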

[8] = Intrinsic clearance in rat cryopreserved hepatocytes assessed per 10^6 cells at 1 uM up to 120 mins by LC-MS/MS analysis; format: ADME, cell-based, Hepatocyte; conditions: read-out: CLH
[9] = Permeability of the compound from basolateral to apical side in human Caco2 cells; format: ADME, cell-based; conditions: Caco-2, read-out: permeability
Haemophilus influenzae [10] = experiment: Antimicrobial activity against Haemophilus influenzae ARC158 at 100 uM; format: functional, organism-based; outline: as §1
Haemophilus influenzae [11] = experiment: Antimicrobial activity against Haemophilus influenzae ARC446 at 100 uM; format: functional, organism-based; outline: as §1
[12] = Permeability of the compound from apical to basolateral side in human Caco2 cells; format: ADME, cell-based; conditions: Caco-2, read-out: permeability
[13] = AUC (0 to infinity) in Wistar rat at 2 mg/kg, iv; format: ADME, organism-based; set-up: dose 2 mg/kg, route intravenous, time infinity; conditions: plasma; outline: as §2
Escherichia coli [14] = experiment: Antimicrobial activity against Escherichia coli ARC523 at 100 uM; format: functional, organism-based; outline: as §1
Streptococcus pneumoniae = experiment: Antimicrobial activity against Streptococcus pneumoniae ARC548 at 100 uM; format: functional, organism-based; outline: as §1
[15] = system: Mycolicibacterium smegmatis; experiment: Binding affinity to Mycobacterium smegmatis recombinant DprE1 assessed as half life
Outline: (§4)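 Progress curves (fluorescence vs time) recorded at several inhibitor concentrations with 75 nM Msm DprE1 in the FAD/HRP/Amplex Red coupled assay, pH 8.5, 25 °C. A single-step reversible slow-binding model was fitted globally, with vs and vi fitted per concentration and koff and Kiapp shared. Half-life and residence time were derived from koff.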

[16] = Initial plasma concentration in Wistar rat at 2 mg/kg, iv; format: ADME, organism-based; set-up: dose 2 mg/kg, route intravenous; outline: as §2
[17] = AUC (0 to infinity) in Wistar rat at 10 mg/kg, po; format: ADME, organism-based; set-up: time infinity, dose 10 mg/kg, route oral; conditions: plasma; outline: as §2
[18] = Elimination half life in Wistar rat at 10 mg/kg, po; format: ADME, organism-based; set-up: dose 10 mg/kg, route oral; conditions: in vivo, read-out: beta t1/2 (converted); outline: as §2
[19] = Cmax in Wistar rat at 10 mg/kg, po; format: ADME, organism-based; set-up: dose 10 mg/kg, route oral; conditions: in vivo; outline: as §2
Staphylococcus aureus = experiment: Antimicrobial activity against Staphylococcus aureus ARC517 at 100 uM; format: functional, organism-based; outline: as §1
Pseudomonas aeruginosa [20] = experiment: Antimicrobial activity against Pseudomonas aeruginosa ARC545 at 100 uM; format: functional, organism-based; outline: as §1
[21] = Clearance in Wistar rat at 2 mg/kg, iv; format: ADME, organism-based; set-up: dose 2 mg/kg, route intravenous; conditions: in vivo; outline: as §2
[22] = system: Mycobacterium tuberculosis; experiment: Bactericidal activity against Mycobacterium tuberculosis H37Rv after 7 days relative to control; format: functional
[23] = Cytotoxicity against human A549 cells after 72 hrs by resazurin based fluorescence assay; format: cell-based; conditions: read-out: MIC
Outline: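 Cytotoxicity read as MMIC, the MIC on the A549 cell line.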

[24] = system: Mycobacterium tuberculosis; experiment: Antimycobacterial activity against Mycobacterium tuberculosis over expressing DprE1 after 5 days by standard microdilution method; format: functional; conditions: 120 h
Candida albicans = experiment: Antimicrobial activity against Candida albicans ARC527 at 100 uM; format: functional, organism-based; outline: as §1
[25] = system: Mycolicibacterium smegmatis; experiment: Ratio of IC50 for Mycobacterium smegmatis DprE1 Y321H mutant to IC50 for Mycobacterium smegmatis recombinant wild type DprE1; outline: as §3
[26] = system: Mycolicibacterium smegmatis; experiment: Binding affinity to Mycobacterium smegmatis recombinant DprE1 assessed as residence time; outline: as §4
[27] = Volume of distribution at steady state in Wistar rat at 2 mg/kg, iv; format: ADME, organism-based; set-up: dose 2 mg/kg, route intravenous; conditions: in vivo, read-out: Vdss; outline: as §2
Escherichia coli [28] = experiment: Antimicrobial activity against Escherichia coli ARC524 at 100 uM; format: functional, organism-based; outline: as §1
[29] = Inhibition of Mycobacterium smegmatis recombinant DprE1 using farnesylphosphoryl-beta-D-ribofuranose as substrate assessed as conversion of amplex red to resorufin after 30 mins; set-up: species or system Mycolicibacterium smegmatis
Outline: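 Msm DprE1 (thioredoxin-6His fusion of Msm Rv3790) at 75 nM, preincubated 30 min with 10 μM FAD. Buffer: 50 mM glycylglycine pH 8.5, 200 mM potassium glutamate, 0.002% Brij-35, 2% DMSO, 25 °C. Started with 300 μM farnesylphosphoryl-β-D-ribofuranose, 0.01 mg/mL HRP and 50 μM Amplex Red.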

[30] = target: Voltage-gated inwardly rectifying potassium channel KCNH2 (Homo sapiens, UniProt Q12809); experiment: Inhibition of human ERG by medium-throughput electrophysiology
Sequence of Voltage-gated inwardly rectifying potassium channel KCNH2 (Q12809 whole entry): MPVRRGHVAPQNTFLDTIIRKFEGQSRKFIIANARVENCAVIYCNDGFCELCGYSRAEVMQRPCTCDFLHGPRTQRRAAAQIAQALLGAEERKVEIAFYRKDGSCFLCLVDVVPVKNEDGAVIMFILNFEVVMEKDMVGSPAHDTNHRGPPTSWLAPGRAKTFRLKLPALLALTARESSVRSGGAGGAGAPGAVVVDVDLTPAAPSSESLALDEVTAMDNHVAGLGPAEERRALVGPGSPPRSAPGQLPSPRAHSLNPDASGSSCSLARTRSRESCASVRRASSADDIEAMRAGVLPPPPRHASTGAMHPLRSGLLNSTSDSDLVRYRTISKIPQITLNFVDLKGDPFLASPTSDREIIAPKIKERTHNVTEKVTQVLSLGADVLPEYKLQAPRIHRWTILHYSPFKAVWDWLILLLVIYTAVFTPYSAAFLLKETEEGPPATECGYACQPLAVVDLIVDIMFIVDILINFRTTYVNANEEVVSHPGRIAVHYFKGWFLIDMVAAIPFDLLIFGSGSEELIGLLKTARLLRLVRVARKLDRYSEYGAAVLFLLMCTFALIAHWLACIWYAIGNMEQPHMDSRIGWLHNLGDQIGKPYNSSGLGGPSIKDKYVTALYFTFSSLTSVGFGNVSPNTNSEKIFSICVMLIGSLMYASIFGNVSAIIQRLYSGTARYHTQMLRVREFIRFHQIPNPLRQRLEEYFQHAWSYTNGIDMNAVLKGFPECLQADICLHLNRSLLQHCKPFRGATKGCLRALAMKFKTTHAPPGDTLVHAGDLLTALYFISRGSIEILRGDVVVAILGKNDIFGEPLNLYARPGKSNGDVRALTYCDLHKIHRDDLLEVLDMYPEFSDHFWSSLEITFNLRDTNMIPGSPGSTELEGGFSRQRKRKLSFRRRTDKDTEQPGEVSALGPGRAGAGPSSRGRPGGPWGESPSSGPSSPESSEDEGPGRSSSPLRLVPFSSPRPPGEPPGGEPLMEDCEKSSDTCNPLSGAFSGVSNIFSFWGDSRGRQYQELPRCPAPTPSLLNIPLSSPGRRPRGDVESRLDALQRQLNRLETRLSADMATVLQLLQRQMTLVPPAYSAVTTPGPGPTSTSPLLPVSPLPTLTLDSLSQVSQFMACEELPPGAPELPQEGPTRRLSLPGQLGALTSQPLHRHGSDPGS

[31] = system: Mycolicibacterium smegmatis; experiment: Antimicrobial activity against Mycobacterium smegmatis mc2155 at 100 uM; format: functional, organism-based; conditions: str. MC2 155
[32] = system: Mycobacterium tuberculosis; experiment: Antimycobacterial activity against Mycobacterium tuberculosis H37Rv at >MIC after 21 to 28 days; format: functional
[33] = Octanol-water partition coefficient, log D of the compound by shake-flask method; format: physicochemical
Pseudomonas aeruginosa [34] = experiment: Antimicrobial activity against Pseudomonas aeruginosa ARC546 at 100 uM; format: functional, organism-based; outline: as §1
[35] = Elimination half life in Wistar rat at 2 mg/kg, iv; format: ADME, organism-based; set-up: dose 2 mg/kg, route intravenous; conditions: in vivo, read-out: beta t1/2 (converted); outline: as §2
[36] = system: Mycolicibacterium smegmatis; experiment: Binding affinity to Mycobacterium smegmatis recombinant DprE1 assessed as dissociation constant; outline: as §4
[37] = system: Mycobacterium tuberculosis; experiment: Antimycobacterial activity against Mycobacterium tuberculosis H37Rv under hypoxic condition after 6 days by resazurin assay; format: functional; conditions: 144 h
[38] = system: Mycolicibacterium smegmatis; experiment: Antimicrobial activity against Mycobacterium smegmatis ATCC 607 at 100 uM; format: functional, organism-based
[39] = system: Mycobacterium tuberculosis; experiment: Antimycobacterial activity against Mycobacterium tuberculosis H37Rv after 5 days by standard microdilution method; format: functional; conditions: 120 h
[40] = Solubility of the compound in 0.1 M phosphate buffer at pH 7.4 after 24 hrs by UV and MS analysis; format: physicochemical
[41] = system: Mycobacterium tuberculosis; experiment: Antimycobacterial activity against Mycobacterium tuberculosis over expressing InhA after 5 days by standard microdilution method; format: functional; conditions: 120 h
[42] = system: Mycolicibacterium smegmatis; experiment: Binding affinity to Mycobacterium smegmatis recombinant DprE1 at 0.5 to 10000 nM up to 30 mins
[43] = system: Mycolicibacterium smegmatis; experiment: Binding affinity to Mycobacterium smegmatis DprE1 Y321H mutant at 0.5 to 10000 nM up to 30 mins

Structure (SMILES): Cn1ncc(C(=O)N2CCC(Nc3cc(=O)[nH]c4cc(F)c(F)cc34)CC2)c1Cl
- microsomal CLint at 1 µM [1]: 12.5 µL/min/mg
- Activity (Klebsiella pneumoniae): inactive
- LCK [2]: 3
- fraction unbound at 18 h, 20 µM [3]: 0.4
- MIC [4]: 0.4 µM (≈ 0.169 µg/mL)
- bioavailability [5]: 0.3%
- MIC [6]: 0.4 µM (≈ 0.169 µg/mL)
- IC50 [7]: > 10000 nM
- hepatocyte CLint at 1 µM [8]: 2.4 µL/min/1e6 cells
- Papp B→A [9]: 11 ×10⁻⁶ cm/s
- Activity (Haemophilus influenzae [10]): inactive
- Activity (Haemophilus influenzae [11]): inactive
- Papp A→B [12]: 0.2 ×10⁻⁶ cm/s
- AUC(0-inf) [13]: 1.2 µM·h
- Activity (Escherichia coli [14]): inactive
- Activity (Streptococcus pneumoniae): inactive
- T1/2 [15]: 1.75 h
- C0 [16]: 4900 nM
- AUC(0-inf) [17]: 0.04 µM·h
- half-life [18]: 1.1 h
- Cmax [19]: 20 nM
- Activity (Staphylococcus aureus): inactive
- Activity (Pseudomonas aeruginosa [20]): inactive
- clearance [21]: 34.4 mL/min/kg
- LCK [22]: 4
- MCC at 72 h [23]: > 100 µM
- MIC [24]: > 50 µM
- Activity (Candida albicans): inactive
- fold change (FC) [25]: > 143
- TIME [26]: 2.53 h
- Vd [27]: 0.9 L/kg
- Activity (Escherichia coli [28]): inactive
- IC50 [29]: 6 nM
- IC50 [30]: > 100000 nM
- Activity [31]: inactive
- MBC [32]: 0.8 µM (≈ 0.337 µg/mL)
- logD [33]: 2.2
- Activity (Pseudomonas aeruginosa [34]): inactive
- half-life [35]: 0.5 h
- Kdiss [36]: 0.00011 s⁻¹
- IC80 [37]: > 100000 nM
- Activity [38]: inactive
- MIC [39]: 0.4 µM (≈ 0.169 µg/mL)
- solubility at 24 h [40]: 26 µM (≈ 11 µg/mL)
- MIC [41]: 0.4 µM (≈ 0.169 µg/mL)

Structure (SMILES): Cn1ncc(C(=O)N2[C@@H]3CC[C@H]2C[C@@H](Nc2cc(=O)[nH]c4ccc(F)cc24)C3)c1Cl
- IC50 [7]: 550 nM
- Activity [42]: Active
- Activity [43]: Active
- MIC [24]: 6.25 µM (≈ 2.69 µg/mL)
- fold change (FC) [25]: 12
- IC50 [29]: 30 nM
- MIC [39]: 0.39 µM (≈ 0.168 µg/mL)
